In the array DNA melting data of Ke et al. (doi:10.1101/2024.01.08.574731):

Columns and labels:
[1] = folding enthalpy; higher = less favourable; fluorescence melt of hairpins on a sequencing array, two-state fit; conditions: sodium 0.088 M
Summary of the method: (§1)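 Bootstrapped two-state fits yielded melting temperature and folding enthalpy for library hairpins. Cy3 fluorescence, with annealed Cy3 and quencher oligos, was imaged on a sequenced MiSeq flow cell in 50 mM Na-HEPES pH 8.0, 25 mM NaCl in 2.5 °C steps up to 60 °C, and normalised to pre-quench Cy3 and to control constructs. Four replicates were combined by inverse variance, and fitted temperatures were raised by 9.35 °C to match UV melts.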

[2] = melting temperature; fluorescence melt of hairpins on a sequencing array, two-state fit, raised by 9.35 °C to match UV melts; conditions: sodium 0.088 M
Summary of the method: as §1

| Sequence | folding enthalpy [1] | Tm [2] |
| --- | --- | --- |
| GCGACCACTCGC ((((....)))) | -25.4 kcal/mol | 47 °C |
| GCGACCGAAAGGTACCGC ((((((....)))..))) | -21.9 kcal/mol | 47.2 °C |
| GCGACCGAAAGGTGACGC ((((((....)))..))) | -26.7 kcal/mol | 52 °C |
| GCGACCGAAAGGTTCCGC ((((((....)))..))) | -18.8 kcal/mol | 43.5 °C |
| GCGACCGAAAGGTTCGC ((((((....))).))) | -33 kcal/mol | 65.6 °C |
| GCGACCGATCGC ((((....)))) | -21.4 kcal/mol | 45.6 °C |
| GCGACCGCGAAAGCGCGC (((..(((....)))))) | -15.4 kcal/mol | 56.1 °C |
| GCGACCGGAAACAGTCGC (((((.(....).))))) | -39.2 kcal/mol | 55.1 °C |
| GCGACCGTTCGC ((((....)))) | -22.8 kcal/mol | 49.1 °C |
| GCGACCTCGAAAGAGCGC (((..(((....)))))) | -31.1 kcal/mol | 49.1 °C |
| GCGACCTTTCGC ((((....)))) | -21.4 kcal/mol | 47 °C |
| GCGACGACGAAAGTCCGC (((..(((....)))))) | -24.7 kcal/mol | 51.4 °C |
| GCGACGCATCGC ((((....)))) | -16 kcal/mol | 49.8 °C |
| GCGACGCGAAAGCAACGC (((..((....))..))) | -16.8 kcal/mol | 54.2 °C |
| GCGACGCGAAAGCATCGC ((((.((....)).)))) | -43.2 kcal/mol | 66.9 °C |
| GCGACGCGAAAGCATTGC ((.(.((....)).).)) | -19.2 kcal/mol | 40.5 °C |
| GCGACGCGAAAGCGAAGC ((..(((....)))..)) | -36.5 kcal/mol | 66.2 °C |
| GCGACGCGAAAGCGCGGC ((..(((....)))..)) | -13.1 kcal/mol | 55.7 °C |
| GCGACGCGAAAGCTTGGC ((.(.((....)).).)) | -10.3 kcal/mol | 37.2 °C |
| GCGACGGCTCGC ((((....)))) | -13.3 kcal/mol | 49.5 °C |
| GCGACGGGAAACCACCGC (((..((....))..))) | -25.4 kcal/mol | 40.2 °C |
| GCGACGGGAAACTGTCGC (((((.(....).))))) | -35.9 kcal/mol | 67.6 °C |
| GCGACGGTTCGC ((((....)))) | -20.1 kcal/mol | 49.1 °C |
| GCGACGTTCGC ((((...)))) | -17.3 kcal/mol | 48 °C |
| GCGACGTTTCGC ((((....)))) | -17.9 kcal/mol | 47.8 °C |

| Sequence | folding enthalpy [1] | Tm [2] |
| --- | --- | --- |
| GCGACTCCGAAAGGACGC (((..(((....)))))) | -25.6 kcal/mol | 46.7 °C |
| GCGACTCGAAAGAGACGC (((.(((....))).))) | -48.5 kcal/mol | 62.3 °C |
| GCGACTGATCGC ((((....)))) | -21.9 kcal/mol | 46.8 °C |
| GCGACTGGAAACAATCGC ((((.((....)).)))) | -40.4 kcal/mol | 45.5 °C |
| GCGACTGGAAACAGTCAC (.(((((....))))).) | -14.4 kcal/mol | 48.2 °C |
| GCGACTTCGAAAGAACGC (((..(((....)))))) | -22.4 kcal/mol | 36.7 °C |
| GCGAGAAATCGC ((((....)))) | -21.5 kcal/mol | 52.5 °C |
| GCGAGAGAAATCTCGC ((((((....)))))) | -32.3 kcal/mol | 66.8 °C |
| GCGAGAGGAAACCCTCGC (((((.(....).))))) | -27.8 kcal/mol | 54.1 °C |
| GCGAGAGGAAACTCCCGC (((.(((....))).))) | -35.5 kcal/mol | 48.5 °C |
| GCGAGAGGAAACTCTTGC ((.((((....)))).)) | -37 kcal/mol | 50 °C |
| GCGAGAGTTCGC ((((....)))) | -16.3 kcal/mol | 47.5 °C |
| GCGAGATATCGC ((((....)))) | -24.3 kcal/mol | 56.9 °C |
| GCGAGATCTCGC ((((....)))) | -35.4 kcal/mol | 54.1 °C |
| GCGAGATTCGC ((((...)))) | -17.1 kcal/mol | 47.7 °C |
| GCGAGCCGTCGC ((((....)))) | -20 kcal/mol | 52.7 °C |
| GCGAGCGAAAGCTCACGC ((((((....)))..))) | -14.8 kcal/mol | 60.8 °C |
| GCGAGCGAAAGCTCCCGC ((((((....)))..))) | -11.6 kcal/mol | 42.4 °C |
| GCGAGCGAAAGCTCTCGC ((((((....)))..))) | -17.4 kcal/mol | 52.3 °C |
| GCGAGCGAAAGCTTACGC ((((((....)))..))) | -20.6 kcal/mol | 50.7 °C |
| GCGAGCGAAAGCTTTCGC ((((((....)))..))) | -13.2 kcal/mol | 50.3 °C |
| GCGAGCGCGAAAGCGCGC (((..(((....)))))) | -7.4 kcal/mol | 59.9 °C |
| GCGAGCTGTCGC ((((....)))) | -17.8 kcal/mol | 48.8 °C |
| GCGAGCTTTCGC ((((....)))) | -19.3 kcal/mol | 50.5 °C |
| GCGAGGAAACTCGC (((((....))))) | -32.6 kcal/mol | 66.4 °C |

| Sequence | folding enthalpy [1] | Tm [2] |
| --- | --- | --- |
| GCGAGGACGAAAGTCCGC (((..(((....)))))) | -8.47 kcal/mol | 56.2 °C |
| GCGAGGCCTCGC ((((....)))) | -46 kcal/mol | 62.8 °C |
| GCGAGGCGAAAGCATAGC ((.(.((....)).).)) | -21.2 kcal/mol | 55.6 °C |
| GCGAGGCGAAAGCCCAGC ((..(((....)))..)) | -10.4 kcal/mol | 63.4 °C |
| GCGAGGCGAAAGCCGGGC ((..(((....)))..)) | -20.8 kcal/mol | 65.7 °C |
| GCGAGGGGAAACCCTTGC ((.((((....)))).)) | -35.8 kcal/mol | 55.6 °C |
| GCGAGTATCGC ((((...)))) | -18.7 kcal/mol | 58.4 °C |
| GCGAGTATTCGC ((((....)))) | -26.6 kcal/mol | 57.2 °C |
| GCGAGTCTTCGC ((((....)))) | -26.2 kcal/mol | 57.2 °C |
| GCGAGTGCTCGC ((((....)))) | -26.2 kcal/mol | 52 °C |
| GCGAGTTTTCGC ((((....)))) | -16.5 kcal/mol | 53.3 °C |
| GCGATAAATCGC ((((....)))) | -19.3 kcal/mol | 49.8 °C |
| GCGATAACGAAAGTTCGC (((..(((....)))))) | -28.2 kcal/mol | 51.1 °C |
| GCGATACCGAAAGGTCGC (((..(((....)))))) | -29.3 kcal/mol | 54.3 °C |
| GCGATACGAAAGTAACGC (((.(((....))).))) | -41.5 kcal/mol | 57.9 °C |
| GCGATAGGAAACTATCAC (.(((((....))))).) | -18.4 kcal/mol | 35.9 °C |
| GCGATAGGAAACTGTCGC ((((.((....)).)))) | -50.7 kcal/mol | 54.5 °C |
| GCGATATCGAAAGATCGC (((..(((....)))))) | -30.7 kcal/mol | 50.1 °C |
| GCGATATTCGC ((((...)))) | -17.2 kcal/mol | 51.9 °C |
| GCGATCCTTCGC ((((....)))) | -24.6 kcal/mol | 53.7 °C |
| GCGATCGAAAGATGCGC ((((((....))).))) | -27.8 kcal/mol | 53.6 °C |
| GCGATCTATCGC ((((....)))) | -31 kcal/mol | 55.5 °C |
| GCGATCTTTCGC ((((....)))) | -27.5 kcal/mol | 51.4 °C |
| GCGATGAAAATCGC (((((....))))) | -31.7 kcal/mol | 61.6 °C |
| GCGATGAATCGC ((((....)))) | -26.2 kcal/mol | 52.4 °C |

| Sequence | folding enthalpy [1] | Tm [2] |
| --- | --- | --- |
| GCGATGCGAAAGCAAGGC ((..(((....)))..)) | -17.2 kcal/mol | 42.3 °C |
| GCGATGCGAAAGCACTGC ((..(((....)))..)) | -19.1 kcal/mol | 45.2 °C |
| GCGATGCGAAAGCATAGC ((.((((....)))).)) | -31.1 kcal/mol | 66.7 °C |
| GCGATGCTTCGC ((((....)))) | -20.2 kcal/mol | 62.3 °C |
| GCGATGGATCGC ((((....)))) | -22.8 kcal/mol | 52.8 °C |
| GCGATGGCGAAAGCCCGC (((..(((....)))))) | -18.4 kcal/mol | 56.5 °C |
| GCGATGGGAAACCACCGC (((.(((....))).))) | -48.5 kcal/mol | 51.1 °C |
| GCGATGGGAAACCATTGC ((.((((....)))).)) | -49.3 kcal/mol | 52.5 °C |
| GCGATGGGAAACCGTTGC ((.(.((....)).).)) | -28.8 kcal/mol | 42.7 °C |
| GCGATTATCGC ((((...)))) | -20.9 kcal/mol | 49 °C |
| GCGATTATTCGC ((((....)))) | -25.1 kcal/mol | 52.4 °C |
| GCGATTCCGAAAGGACGC (((..(((....)))))) | -26.3 kcal/mol | 46 °C |
| GCGATTGGAAACAATTGC ((.((((....)))).)) | -35.4 kcal/mol | 49.7 °C |
| GCGATTGGTCGC ((((....)))) | -23.4 kcal/mol | 52.1 °C |
| GCGATTGTTCGC ((((....)))) | -24.5 kcal/mol | 51.6 °C |
| GCGCAAGGAAACCTGCAC (.(((.(....).))).) | -17 kcal/mol | 29.3 °C |
| GCGCAAGGAAACCTGCGC (((((.(....).))))) | -41.7 kcal/mol | 62.4 °C |
| GCGCAAGGAAACTCACGC (((..((....))..))) | -15 kcal/mol | 28.4 °C |
| GCGCAAGGAAACTCGCAC (.((.((....)).)).) | -13.1 kcal/mol | 27.2 °C |
| GCGCAAGGAAACTTACGC (((.(((....))).))) | -30.6 kcal/mol | 46 °C |
| GCGCACCCGAAAGGGCGC (((..(((....)))))) | -20.5 kcal/mol | 67 °C |
| GCGCACGAAAGTGCACGC ((((((....)))..))) | -14.6 kcal/mol | 61.1 °C |
